In ChEMBL document CHEMBL1208674, “Synthesis and anti-mycobacterial evaluation of some pyrazine-2-carboxylic acid hydrazide derivatives” (Eur J Med Chem, 2010):
Values after ≈ are worked out from the molar mass of the structure shown.

Assays:
[1] = system: Mycobacterium tuberculosis; test: Antimycobacterial activity against Mycobacterium tuberculosis H37Rv by microplate Alamar blue assay; format: functional, organism-based
Procedure, shortened: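 M. tuberculosis H37Rv (ATCC 27294) grown in BACTEC 12B medium, broth microdilution read by Alamar Blue (MABA). Ten 2-fold dilutions, typically 100 to 0.19 µg/mL. IC90 = concentration giving 90% fluorescence reduction relative to controls; IC50 at 50%. Both taken from dose-response curve by curve fitting. Run alongside a parallel VERO cytotoxicity assay.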

[2] = Cytotoxicity against african green monkey Vero cells after 72 hrs by Cell titer Glo assay; format: cell-based; conditions: chlorocebus sabaeus
Procedure, shortened: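 VERO cells exposed to compounds for 72 h, run in parallel with the M. tuberculosis dose-response assay. Viability read by ATP-based luminescence (Cell Titer-Glo). CC50 taken from the dose-response curve by curve fitting.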

Row | Compound | IC50 [1] [µg/mL] | IC90 [1] [µg/mL] | CC50 at 72 h [2] [µg/mL]
1 | COc1cc(/C=N/NC(=O)c2cnccn2)ccc1O | > 100 | > 100 | > 30
2 | Nc1cccc(/C=N/NC(=O)c2cnccn2)c1 | > 100 | > 100 | > 30
3 | COc1ccc(/C(C)=N/NC(=O)c2cnccn2)cc1 | > 100 | > 100 | > 30
4 | C/C(=N\NC(=O)c1cnccn1)c1ccc(Br)cc1 | > 100 | > 100 | > 30
5 | Cc1ccc2nc(Cl)c(/C=N/NC(=O)c3cnccn3)cc2c1 | > 100 | > 100 | > 30
6 | COc1ccc2nc(Cl)c(/C=N/NC(=O)c3cnccn3)cc2c1 | > 100 | > 100 | 5.37 (≈ 15.7 µM)
7 | CCNC(=S)NNC(=O)c1cnccn1 | 11.4 (≈ 50.5 µM) | 16.9 (≈ 74.9 µM) | 29.8 (≈ 132 µM)
8 | O=C(N/N=C/c1ccccc1O)c1cnccn1 | > 100 | > 100 | 11.4 (≈ 47.2 µM)
9 | O=C(N/N=C/c1ccc(Cl)cc1)c1cnccn1 | > 100 | > 100 | > 30
10 | COc1ccc(/C=N/NC(=O)c2cnccn2)cc1 | > 100 | > 100 | > 30
11 | O=C(N/N=C/c1ccc(O)cc1)c1cnccn1 | > 100 | > 100 | > 30
12 | O=C(N/N=C/c1cccc(O)c1)c1cnccn1 | > 100 | > 100 | > 30
13 | NNC(=O)c1cnccn1 [PYRAZINE CARBOXYLIC ACID HYDRAZIDE] | > 100 | > 100 | > 30
